The text below walks through data of ChEMBL document CHEMBL3272038, “Synthesis and central nervous system depressant activity of some bicyclic amides” (J Med Chem, 1976).

Calls of active or inactive are those of the source. The rule behind the calls is not given here.

For series [1], the species on record is Mus musculus. Briefly: Anticonvulsant activity in mouse assessed as protection against maximal electroshock-induced seizures. In kind it is functional. The method, boiled down: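 Maximal electroshock seizure test in mice, run by an earlier published method. Compounds were given ip at ten animals per dose, and ED50 is expressed in mg/kg ip.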
A general note: Protection in the maximal electroshock model is a classic sign of anticonvulsant action.

The subject of series [2] is Mus musculus. The experiment in a line: Central nervous depressant activity in ip dosed mouse assessed as loss of righting reflex. The class given is functional. The following applies: Central nervous system. The gist of the method: (§1)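 Behavioral scoring in mice used a modified Irwin observational method. Compounds were given ip at ten animals per dose. Ataxia and loss of righting reflex were recorded, and ED50 values are in mg/kg ip.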

Series [3] relates to Mus musculus. The experiment in a line: Central nervous depressant activity in ip dosed mouse assessed as induction of ataxia. The class given is functional. The following applies: Central nervous system. The gist of the method:
as §1

Series [4] is described as follows: Acute toxicity in ip dosed Royal Hart Wistar rat. In kind it is organism-based. The following applies: in vivo. The gist of the method:
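Paired male Royal Hart Wistar rats (136–160 g) were housed in wire cages and dosed ip. LD50 was read 2 hr after administration, using four rats per substance, and estimated by probit analysis.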

The species entered for series [5] is Mus musculus. Briefly: Anticonvulsant activity in mouse assessed as protection against N-sulfamoylhexahydroazepine-induced convulsions. In kind it is functional. The gist of the method: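 N-sulfamoylhexahydroazepine convulsion test in mice, run by an earlier published method. Compounds were given ip at ten animals per dose, and ED50 is expressed in mg/kg ip.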

For series [6], the system named is Mus musculus. The experiment in a line: Reinduction of anesthesia-induced loss of righting in dosed mouse administered compound following recovery from hexobarbital anesthesia. The class given is functional. The gist of the method: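 Mice were anesthetized with hexobarbital (70 mg/kg iv). Compound was given ip immediately on recovery, and reinduction of loss of righting was timed from that point. The method was modified from earlier work, and RD50 is expressed in mg/kg ip.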

Series [7] relates to Mus musculus. Briefly: Anticonvulsant activity in mouse assessed as protection against N-sulfamoylhexahydroazepine-induced convulsions at 400 mg/kg, ip. The class given is functional, organism-based. Also noted: dose 400 mg/kg.
In series [8] the test system is Mus musculus. The experiment in a line: Anticonvulsant activity in mouse assessed as protection against maximal electroshock-induced seizures at 200 mg/kg, ip. The class given is functional, organism-based. More on the design: dose 200 mg/kg.
The test system of series [9] is Mus musculus. The experiment in a line: Anticonvulsant activity in mouse assessed as protection against N-sulfamoylhexahydroazepine-induced convulsions at 200 mg/kg, ip. The class given is functional, organism-based. Also noted: dose 200 mg/kg.
Series [10] has as its system Mus musculus. Briefly: Anticonvulsant activity in mouse assessed as protection against maximal electroshock-induced seizures at 100 mg/kg, ip. More on the design: dose 100 mg/kg. In kind it is functional, organism-based.

As usually defined, the ED50 is the dose at which the effect has come halfway, by size or by number of responders. By LD50 is commonly meant the dose at which mortality reaches 50%. Read a low LD50 as a more toxic substance. As for `O=C(CCC(=O)c1cccs1)NCCCO`, the ED50 was over 300 mg/kg in the series filed under Mus musculus [1], 300 mg/kg in the series on Mus musculus [2], 300 mg/kg in the series with Mus musculus [3] and over 300 mg/kg in the series listed under Mus musculus [5]. Besides, the 50% lethal dose (LD50) in series [4] was determined as 475 mg/kg. In the series with Mus musculus [6], the RD50 is over 300 mg/kg.

For `O=C(CCC(=O)c1ccc(F)cc1)NCCCO`, the ED50 in the series listed under Mus musculus [1] is over 400 mg/kg; in the series on Mus musculus [2], 500 mg/kg; in the series on Mus musculus [3], 300 mg/kg; in the series listed under Mus musculus [5], over 400 mg/kg. This compound also yielded an LD50 in [4] of over 800 mg/kg. The compound further registered an RD50 with Mus musculus [6] of over 400 mg/kg.

As for `Cc1ccc(C23CCC(=O)N2CCCO3)c(C)c1` (stereo not drawn), the ED50 in the series listed under Mus musculus [1] was over 150 mg/kg; in the series with Mus musculus [2], 150 mg/kg; in the series on Mus musculus [3], under 50 mg/kg; in the series filed under Mus musculus [5], under 150 mg/kg. In [4], the 50% lethal dose (LD50) was 600 mg/kg. The compound also returned an RD50 in the series with Mus musculus [6] of under 150 mg/kg.

With `CCC1(c2ccccc2)C(=O)N=C([O-])NC1=O.[Na+]` (stereo not drawn) [PHENOBARBITAL SODIUM], the median effective dose (ED50) was determined as 15.4 mg/kg in the series filed under Mus musculus [1], 83 mg/kg with Mus musculus [2], 62.5 mg/kg in the series with Mus musculus [3] and 8 mg/kg in the series listed under Mus musculus [5]. For the same compound, in series [4], the LD50 was 225 mg/kg. Further, the RD50 with Mus musculus [6] turned out to be 65.6 mg/kg.

`CCC1(c2ccccc2)CCC(=O)NC1=O` (stereo not drawn) [GLUTETHIMIDE]: the median effective dose (ED50) in the series filed under Mus musculus [1] was 24.7 mg/kg; with Mus musculus [2] it was 229 mg/kg; in the series on Mus musculus [3], 100 mg/kg. In addition, the result with Mus musculus [7] was inactive. This compound showed a median lethal dose (LD50) in [4] of 350 mg/kg. For the same compound, the RD50 with Mus musculus [6] was 112.5 mg/kg.

Turning to `O=C1CCC2(c3ccccc3)OCCN12` (stereo not drawn), the ED50 in the series on Mus musculus [2] is 150 mg/kg; in the series with Mus musculus [3] it was under 50 mg/kg. In addition, the result in the series with Mus musculus [8] and in the series with Mus musculus [9] was inactive. In series [4], this compound had an LD50 of 300 mg/kg. This compound yielded an RD50 with Mus musculus [6] of 37.5 mg/kg.

For the compound `COc1ccc(C(=O)CCC(=O)NCCCO)cc1`, the ED50 in the series filed under Mus musculus [1] is over 600 mg/kg; in the series on Mus musculus [2], 800 mg/kg; in the series on Mus musculus [3], 150 mg/kg; in the series filed under Mus musculus [5], over 600 mg/kg. Besides, in series [4], the LD50 turned out to be 800 mg/kg. The compound also registered an RD50 in the series on Mus musculus [6] of under 600 mg/kg.

On to `O=C(CCC(=O)c1ccc(Cl)c(Cl)c1)NCCCO`, for which the ED50 in the series filed under Mus musculus [1] is 450 mg/kg; in the series on Mus musculus [2] it was 500 mg/kg; with Mus musculus [3] it was 300 mg/kg; in the series filed under Mus musculus [5], over 600 mg/kg. The compound further gave an LD50 in series [4] of 500 mg/kg. For the same compound, the RD50 in the series with Mus musculus [6] was over 300 mg/kg.

Turning to `O=C1CCC2(c3ccc(Cl)c(Cl)c3)OCCCN12` (stereo not drawn), the ED50 in the series filed under Mus musculus [1] was 112 mg/kg; in the series with Mus musculus [2] it was under 150 mg/kg; in the series on Mus musculus [3] it was under 150 mg/kg; in the series listed under Mus musculus [5], under 75 mg/kg. In addition, the LD50 in series [4] worked out at 550 mg/kg. In addition, the RD50 in the series on Mus musculus [6] was over 150 mg/kg.

As to `O=C1CCC2(c3cccs3)OCCCN12` (stereo not drawn), the 50% effective dose (ED50) in the series filed under Mus musculus [1] was 112 mg/kg; in the series with Mus musculus [2] it was over 75 mg/kg; in the series on Mus musculus [3], over 75 mg/kg; in the series filed under Mus musculus [5] it was over 75 mg/kg. In addition, the median lethal dose (LD50) in series [4] was found to be 467 mg/kg. Moreover, the RD50 with Mus musculus [6] came out at 46.5 mg/kg.

On to `Cc1ccc(C(=O)CCC(=O)NCCCO)cc1`, for which the median effective dose (ED50) in the series listed under Mus musculus [1] was over 300 mg/kg; with Mus musculus [2] it was 700 mg/kg; in the series on Mus musculus [3], 300 mg/kg; in the series filed under Mus musculus [5], over 300 mg/kg. Also, the LD50 in series [4] was determined as 750 mg/kg. The same compound showed an RD50 in the series on Mus musculus [6] of under 300 mg/kg.

Turning to `O=C1CCC2(c3ccc(Cl)cc3)OCCCN12` (stereo not drawn), the 50% effective dose (ED50) in the series filed under Mus musculus [1] amounted to 58 mg/kg; in the series with Mus musculus [2], 81.2 mg/kg; in the series on Mus musculus [3], 75 mg/kg; in the series filed under Mus musculus [5], 91.7 mg/kg. The same compound gave an LD50 in [4] of 675 mg/kg. The compound also displayed an RD50 in the series with Mus musculus [6] of over 100 mg/kg.

For the compound `O=C(CCC(=O)c1ccc(Cl)cc1)NCCCO`, the ED50 in the series filed under Mus musculus [1] is over 300 mg/kg; in the series with Mus musculus [2] it was 325 mg/kg; in the series on Mus musculus [3], 300 mg/kg; in the series listed under Mus musculus [5], over 300 mg/kg. Besides, in [4], the 50% lethal dose (LD50) was determined as 633 mg/kg. In the series on Mus musculus [6], the RD50 is under 300 mg/kg.

In the case of `Cc1ccc(C(=O)CCC(=O)NCCCO)c(C)c1`, the 50% effective dose (ED50) in the series filed under Mus musculus [1] is over 150 mg/kg; in the series with Mus musculus [2] it was 150 mg/kg; with Mus musculus [3] it was 150 mg/kg; in the series listed under Mus musculus [5], over 150 mg/kg. The LD50 in series [4] is 633 mg/kg. The RD50 in the series with Mus musculus [6] was under 150 mg/kg.

Regarding `O=C1CCC2(c3ccccc3)OCCCN12` (stereo not drawn), the 50% effective dose (ED50) in the series listed under Mus musculus [1] was 92 mg/kg; with Mus musculus [2], 150 mg/kg; with Mus musculus [3], 37.5 mg/kg; in the series filed under Mus musculus [5] it was 169 mg/kg. In [4], this compound yielded a median lethal dose (LD50) of 500 mg/kg. In the series on Mus musculus [6], this compound yielded an RD50 of 34 mg/kg.

As for `O=C1CCC2(c3ccc(F)cc3)OCCCN12` (stereo not drawn), the median effective dose (ED50) came to 68.7 mg/kg in the series filed under Mus musculus [1], 100 mg/kg in the series with Mus musculus [2], 75 mg/kg with Mus musculus [3] and 50 mg/kg in the series filed under Mus musculus [5]. For the same compound, the LD50 in [4] came to 600 mg/kg. Moreover, the RD50 in the series on Mus musculus [6] was 66 mg/kg.

Regarding `Cc1ccc(C23CCC(=O)N2CCCO3)cc1` (stereo not drawn), the result in the series with Mus musculus [10] and with Mus musculus [9] was inactive. Further, the ED50 in the series on Mus musculus [2] is 160 mg/kg; with Mus musculus [3] it was under 50 mg/kg. In [4], this compound gave an LD50 of 675 mg/kg. The compound also came in with an RD50 with Mus musculus [6] of over 100 mg/kg.

Consider `O=C1CCCC2(c3ccccc3)OCCN12` (stereo not drawn), for which the median effective dose (ED50) in the series filed under Mus musculus [1] is 158 mg/kg; in the series with Mus musculus [2] it was over 150 mg/kg; in the series on Mus musculus [3] it was under 150 mg/kg; in the series listed under Mus musculus [5], 150 mg/kg. Further, the RD50 in the series on Mus musculus [6] was 69 mg/kg.

For `O=C1CCCC2(c3ccccc3)OCCCN12` (stereo not drawn), the ED50 is under 150 mg/kg in the series filed under Mus musculus [1], 150 mg/kg in the series on Mus musculus [2], under 50 mg/kg in the series with Mus musculus [3] and 122 mg/kg in the series filed under Mus musculus [5]. This compound also had a median lethal dose (LD50) in series [4] of 500 mg/kg. In the series with Mus musculus [6], the RD50 stood at 75 mg/kg.

Turning to `COc1ccc(C23CCC(=O)N2CCCO3)cc1` (stereo not drawn), the ED50 is 93.8 mg/kg in the series listed under Mus musculus [1], under 150 mg/kg in the series with Mus musculus [2], under 150 mg/kg in the series with Mus musculus [3] and 138 mg/kg in the series filed under Mus musculus [5]. This compound registered an RD50 in the series with Mus musculus [6] of under 150 mg/kg.
